This is an account of results in ChEMBL document CHEMBL4321820, “Identification and Optimization of Mechanism-Based Fluoroallylamine Inhibitors of Lysyl Oxidase-like 2/3” (J Med Chem, 2019).

Molecules are shown by their SMILES. pIC50: −log10 of the molar value.

One series concerns Mus musculus. The experiment in a line: Effect on plasma AST level in CCl4-induced BALB/c mouse model of liver fibrosis at 5 to 15 mg/kg, po administered once daily at week 4 to 6. Format: ADME, organism-based. The conditions noted are these: in vivo. The method in brief:
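CCl4 liver fibrosis in female BALB/c mice: CCl4 i.p. (1 mL/kg 25% in olive oil) twice weekly for 6 weeks, sacrifice 48 h after final injection. Oral once-daily dosing weeks 1-6 or weeks 4-6; imatinib 50 mg/kg daily weeks 1-6. ALT and AST measured in plasma.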

The next series addresses T1, Lysyl oxidase homolog 3 (Homo sapiens, UniProt P58215).
T1 sequence (P58215 whole entry): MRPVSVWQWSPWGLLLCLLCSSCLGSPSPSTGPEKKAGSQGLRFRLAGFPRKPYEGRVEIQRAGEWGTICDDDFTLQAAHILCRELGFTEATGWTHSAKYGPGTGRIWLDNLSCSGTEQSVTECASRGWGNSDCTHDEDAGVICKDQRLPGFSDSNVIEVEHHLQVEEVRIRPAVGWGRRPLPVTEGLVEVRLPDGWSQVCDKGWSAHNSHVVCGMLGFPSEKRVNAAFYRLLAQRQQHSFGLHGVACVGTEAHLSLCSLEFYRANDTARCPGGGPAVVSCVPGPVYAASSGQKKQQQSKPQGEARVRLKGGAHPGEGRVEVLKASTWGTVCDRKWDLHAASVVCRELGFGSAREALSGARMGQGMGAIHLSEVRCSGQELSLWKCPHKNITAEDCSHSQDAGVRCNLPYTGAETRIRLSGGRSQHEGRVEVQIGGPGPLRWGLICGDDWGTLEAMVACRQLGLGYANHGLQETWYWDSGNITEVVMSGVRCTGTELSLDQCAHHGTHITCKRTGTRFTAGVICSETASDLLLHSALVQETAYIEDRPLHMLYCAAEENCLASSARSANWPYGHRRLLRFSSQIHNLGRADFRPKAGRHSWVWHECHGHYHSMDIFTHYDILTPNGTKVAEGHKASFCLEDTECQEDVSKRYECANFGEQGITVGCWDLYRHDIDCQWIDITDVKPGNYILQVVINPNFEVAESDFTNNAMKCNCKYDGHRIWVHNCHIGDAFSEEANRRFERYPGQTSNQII
The experiment in a line: Inhibition of recombinant C-terminal His-tagged human LOXL3 (1 to 753 residues) expressed in CHO cells using putrescine as substrate preincubated with enzyme for 30 mins followed by substrate addition and measured every 2.5 mins for 30 mins by Amplex-Red oxidation assay. An outline of the steps: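 Recombinant human LOXL3 or LOXL4 preincubated 30 min at 37 °C with compound in 1.2 M urea/50 mM borate pH 8.2, then Amplex Red (120 µM)/HRP (1.5 U/mL) with 2 mM putrescine; fluorescence read every 2.5 min for 30 min.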

Series [1] is described as follows: Stability in human microsomes assessed as half life. Type of series: ADME, Microsome.
The nature of series [2]: Stability in human plasma assessed as half life. Type of series: ADME, cell-free.
The nature of series [3]: Stability in rat plasma assessed as half life.
A short description of series [4]: Protein binding in rat plasma. Type of series: ADME, cell-free. Conditions: read-out: PPB (converted).
For a further series, the target named is T2, Protein-lysine 6-oxidase (Mus musculus, UniProt P28301).
T2 sequence (P28301 whole entry): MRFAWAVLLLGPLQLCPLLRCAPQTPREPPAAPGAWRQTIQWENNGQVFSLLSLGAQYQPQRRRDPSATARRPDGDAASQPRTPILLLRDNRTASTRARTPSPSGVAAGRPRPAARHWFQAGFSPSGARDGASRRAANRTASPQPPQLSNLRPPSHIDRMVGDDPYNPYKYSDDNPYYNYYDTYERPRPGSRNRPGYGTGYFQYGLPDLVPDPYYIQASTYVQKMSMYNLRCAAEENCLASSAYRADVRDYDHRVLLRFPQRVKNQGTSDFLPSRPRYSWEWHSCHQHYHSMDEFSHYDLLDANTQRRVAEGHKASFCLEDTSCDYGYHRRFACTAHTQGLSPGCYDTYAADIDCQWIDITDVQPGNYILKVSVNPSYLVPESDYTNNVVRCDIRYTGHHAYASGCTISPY
The experiment in a line: Inhibition of LOX in mouse lung fibroblast cells using putrescine as substrate preincubated with enzyme for 30 mins followed by substrate addition and measured every 2.5 mins for 30 mins by Amplex-Red oxidation assay. An outline of the steps: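 LOX from conditioned medium of fibroblasts cultured from homogenized mouse lung, concentrated and isolated as for the human fibroblast enzyme, in 1.2 M urea/50 mM borate pH 8.2. 30 min preincubation with compound at 37 °C, then Amplex Red/HRP plus putrescine; fluorescence read every 2.5 min for 30 min.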

A further series deals with T3, Lysyl oxidase homolog 2 (Homo sapiens, UniProt Q9Y4K0).
T3 sequence (Q9Y4K0 whole entry): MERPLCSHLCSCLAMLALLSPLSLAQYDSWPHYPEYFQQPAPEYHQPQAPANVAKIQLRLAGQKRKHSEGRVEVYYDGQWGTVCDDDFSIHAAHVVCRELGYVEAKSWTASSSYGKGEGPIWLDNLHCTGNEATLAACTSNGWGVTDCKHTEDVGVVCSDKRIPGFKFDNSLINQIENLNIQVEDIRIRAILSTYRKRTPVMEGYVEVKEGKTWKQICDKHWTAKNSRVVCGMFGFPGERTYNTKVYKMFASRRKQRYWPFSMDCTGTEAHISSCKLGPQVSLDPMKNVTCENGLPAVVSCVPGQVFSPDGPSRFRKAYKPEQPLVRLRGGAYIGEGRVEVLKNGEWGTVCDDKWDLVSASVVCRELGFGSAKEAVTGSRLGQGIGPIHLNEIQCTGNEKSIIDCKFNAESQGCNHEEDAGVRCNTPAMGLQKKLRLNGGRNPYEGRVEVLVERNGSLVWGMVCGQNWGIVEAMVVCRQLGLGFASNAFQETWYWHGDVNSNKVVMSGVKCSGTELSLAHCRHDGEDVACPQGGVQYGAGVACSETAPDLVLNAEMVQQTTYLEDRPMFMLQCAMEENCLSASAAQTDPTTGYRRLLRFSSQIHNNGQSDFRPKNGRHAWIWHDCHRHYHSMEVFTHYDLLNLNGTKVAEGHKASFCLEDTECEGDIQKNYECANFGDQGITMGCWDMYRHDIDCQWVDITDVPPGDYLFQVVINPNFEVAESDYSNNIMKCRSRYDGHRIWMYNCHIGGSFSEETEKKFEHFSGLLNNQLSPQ
As to the kind of experiment: Inhibition of recombinant human LOXL2 assessed as inhibition of collagen cross linking compound replenishment for 5 days and measured on day 7 by UPLC-ESI-MS/MS analysis.

The nature of series [5]: Protein binding in human plasma. Format: ADME, cell-free. Conditions: read-out: PPB (converted).

As to `CCOC(=O)c1ccc2c(c1)c(-c1cccc(S(=O)(=O)N(C)C)c1)c(C)n2C/C(F)=C/CN.Cl`, the Activity result in the series with Mus musculus is “Non-Toxic”.

As to `Cc1c(-c2cccc(S(=O)(=O)N(C)C)c2)c2cc(C(=O)O)ccc2n1C/C(F)=C/CN.Cl`, the values for the negative logarithm of the IC50 (pIC50) on Lysyl oxidase homolog 3, against Protein-lysine 6-oxidase and on Lysyl oxidase homolog 2 were 7.80, 5.76 and 7.89, respectively. In addition, the figures for the half-life in [1], in series [2] and in [3] were more than 1.5 h, more than 2 h and more than 2 h, respectively. Besides, the fraction unbound in [4] is 0.12; in [5], 0.08.
